In ChEMBL document CHEMBL4765234 (J Med Chem, 2016):
Calls of active or inactive are those of the source. The rule behind the calls is not given here.

Columns and labels:
[1] = molecular target: T1, Peroxisome proliferator-activated receptor gamma (Homo sapiens) (UniProt P37231); experiment: Displacement of [3H]-[…] from PPARgamma (unknown origin) expressed in baculovirus infected Sf9 insect cells upto 30 uM measured after 10 hrs by microbeta scintillation counting analysis; conditions: dose microM <=30, time 10.0 hrs
T1 sequence (whole entry): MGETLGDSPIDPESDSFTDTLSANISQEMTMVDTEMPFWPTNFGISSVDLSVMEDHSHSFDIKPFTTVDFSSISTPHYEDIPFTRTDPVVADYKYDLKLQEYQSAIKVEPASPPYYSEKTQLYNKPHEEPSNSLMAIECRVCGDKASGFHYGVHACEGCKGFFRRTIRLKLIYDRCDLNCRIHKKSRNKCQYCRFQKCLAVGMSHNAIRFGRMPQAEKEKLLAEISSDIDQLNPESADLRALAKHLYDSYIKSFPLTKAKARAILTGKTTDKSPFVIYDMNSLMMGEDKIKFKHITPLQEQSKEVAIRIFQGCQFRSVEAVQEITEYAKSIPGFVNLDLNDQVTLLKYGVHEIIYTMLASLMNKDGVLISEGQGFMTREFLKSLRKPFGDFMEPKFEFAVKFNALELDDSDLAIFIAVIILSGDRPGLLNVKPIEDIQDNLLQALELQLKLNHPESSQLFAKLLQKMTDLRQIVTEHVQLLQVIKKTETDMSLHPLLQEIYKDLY
In short: (§1)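 Scintillation proximity assay. Sf9 lysates with baculovirus-expressed PPARα (0.3 μg), PPARδ (0.5 μg) or PPARγ (1.25 μg), each with RXRα, were bound via biotinylated DR2 oligo (0.126 nM) to streptavidin yttrium silicate beads. Buffer was HEPES pH 7.8 with KCl, MgCl2, DTT, CHAPS, 14% glycerol and salmon sperm DNA. A 3H reference agonist ligand was used, with 11 compound concentrations, for 10 h. Nonspecific binding was defined with 10000 nM unlabeled reference. Ki was derived from IC50.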

[2] = molecular target: T2, Peroxisome proliferator-activated receptor alpha (Homo sapiens) (UniProt Q07869); experiment: Displacement of [3H]-[…] from PPARalpha (unknown origin) expressed in baculovirus infected Sf9 insect cells upto 30 uM measured after 10 hrs by microbeta scintillation counting analysis; conditions: dose microM <=30, time 10.0 hrs; in short: as §1
T2 sequence (whole entry): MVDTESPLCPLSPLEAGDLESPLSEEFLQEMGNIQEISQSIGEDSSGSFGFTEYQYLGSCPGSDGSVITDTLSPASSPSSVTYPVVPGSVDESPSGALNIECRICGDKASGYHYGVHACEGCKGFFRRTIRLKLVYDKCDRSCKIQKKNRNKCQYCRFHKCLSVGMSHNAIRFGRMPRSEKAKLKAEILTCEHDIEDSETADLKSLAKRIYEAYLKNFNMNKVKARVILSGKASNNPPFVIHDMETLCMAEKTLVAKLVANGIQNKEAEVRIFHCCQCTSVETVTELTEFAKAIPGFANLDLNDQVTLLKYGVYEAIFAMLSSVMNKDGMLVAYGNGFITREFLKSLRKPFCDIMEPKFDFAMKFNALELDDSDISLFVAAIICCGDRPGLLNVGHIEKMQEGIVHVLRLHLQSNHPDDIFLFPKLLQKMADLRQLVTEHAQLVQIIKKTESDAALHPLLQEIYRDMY

[3] = molecular target: T3, Free fatty acid receptor 1 (Homo sapiens, UniProt O14842); experiment: Agonist activity at human recombinant full length GPR40 overexpressed in human HEK293 cells assessed as increase in intracellular calcium level measured over 3 mins by calcium 4 dye based FLIPR assay relative to 100 uM linoleic acid; assay type: functional, cell-based; conditions: filed as agonist
In short: (§2)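 HEK293 cells overexpressing hGPR40 (25K/well) were cultured overnight in DMEM/F12 with 0.2% FBS and geneticin. Compound was tested at 40 μM–0.1 nM final (20-point, 1% DMSO), and FLIPR fluorescence was read over 3 min.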

[4] = molecular target: T3, Free fatty acid receptor 1; experiment: Displacement of [3H]-TAK-875 from human recombinant full-length GPR40 expressed in human HEK293 cell membrane incubated for 2 hrs by solid scintillation counting method; assay type: cell membranes
[5] = molecular target: T3, Free fatty acid receptor 1; experiment: Agonist activity at human recombinant full length GPR40 overexpressed in human HEK293 cells assessed as increase in intracellular calcium level measured over 3 mins by calcium 4 dye based FLIPR assay; assay type: functional, cell-based; in short: as §2
[6] = molecular target: Free fatty acid receptor 1 (Rattus norvegicus, UniProt Q8K3T4); experiment: Agonist activity at Prolink-tagged rat GPR40 fused with EA-tagged beta-arrestin expressed in human U2OS cells assessed as induction of beta-arrestin recruitment measured after 90 mins by beta-galactosidase based PathHunter assay; assay type: cell-based
In short: (§3)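 PathHunter β-gal complementation. Cells were incubated overnight at 5000/well in medium with 1% heat-inactivated FBS. Compound was added as a 20-point 2-fold series from a top final of 100 μM (1% DMSO) for 90 min at 37 °C, followed by detection reagents and chemiluminescence read after 1 h at rt.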

[7] = molecular target: Free fatty acid receptor 1 (Mus musculus, UniProt Q76JU9); experiment: Agonist activity at Prolink-tagged mouse GPR40 fused with EA-tagged beta-arrestin expressed in human U2OS cells assessed as induction of beta-arrestin recruitment measured after 90 mins by beta-galactosidase based PathHunter assay; assay type: cell-based; in short: as §3
[8] = molecular target: T3, Free fatty acid receptor 1; experiment: Agonist activity at human recombinant full-length Prolink-tagged GPR40 fused with EA-tagged beta-arrestin expressed in human HEK293 cells assessed as induction of beta-arrestin recruitment measured after 90 mins by beta-galactosidase based PathHunter assay relative to control; assay type: cell-based; conditions: filed as agonist; in short: as §3
[9] = molecular target: T3, Free fatty acid receptor 1; experiment: Agonist activity at human recombinant full-length Prolink-tagged GPR40 fused with EA-tagged beta-arrestin expressed in human HEK293 cells assessed as induction of beta-arrestin recruitment measured after 90 mins by beta-galactosidase based PathHunter assay; assay type: cell-based; in short: as §3
[10] = Protein binding in plasma (unknown origin) by equilibrium dialysis method; assay type: ADME, cell-free; conditions: human, read-out: PPB
In short: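 Plasma protein binding measured by equilibrium dialysis.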

[11] = molecular target: T4, Peroxisome proliferator-activated receptor delta (Homo sapiens) (UniProt Q03181); experiment: Displacement of [3H]-[…] from PPARdelta (unknown origin) expressed in baculovirus infected Sf9 insect cells upto 30 uM measured after 10 hrs by microbeta scintillation counting analysis; conditions: dose microM <=30, time 10.0 hrs; in short: as §1
T4 sequence (whole entry): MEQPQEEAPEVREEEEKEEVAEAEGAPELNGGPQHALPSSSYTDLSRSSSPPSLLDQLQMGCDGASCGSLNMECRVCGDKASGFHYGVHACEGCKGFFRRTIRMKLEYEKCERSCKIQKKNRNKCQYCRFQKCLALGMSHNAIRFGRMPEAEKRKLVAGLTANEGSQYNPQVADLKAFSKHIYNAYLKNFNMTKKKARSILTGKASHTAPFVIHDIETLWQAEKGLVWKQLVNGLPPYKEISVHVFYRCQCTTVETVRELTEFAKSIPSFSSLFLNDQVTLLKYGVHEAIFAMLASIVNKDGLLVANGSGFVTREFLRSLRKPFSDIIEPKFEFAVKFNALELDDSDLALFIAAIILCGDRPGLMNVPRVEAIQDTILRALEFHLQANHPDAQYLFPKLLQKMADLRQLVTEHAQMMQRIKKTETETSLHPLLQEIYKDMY

[12] = molecular target: Free fatty acid receptor 1 (Mus musculus) (UniProt Q76JU9); experiment: Agonist activity at Prolink-tagged mouse GPR40 fused with EA-tagged beta-arrestin expressed in human U2OS cells assessed as induction of beta-arrestin recruitment measured after 90 mins by beta-galactosidase based PathHunter assay relative to control; assay type: cell-based; conditions: filed as agonist; in short: as §3
[13] = molecular target: Free fatty acid receptor 1 (Rattus norvegicus) (UniProt Q8K3T4); experiment: Agonist activity at Prolink-tagged rat GPR40 fused with EA-tagged beta-arrestin expressed in human U2OS cells assessed as induction of beta-arrestin recruitment measured after 90 mins by beta-galactosidase based PathHunter assay relative to control; assay type: cell-based; conditions: filed as agonist; in short: as §3
[14] = molecular target: T3, Free fatty acid receptor 1; experiment: Agonist activity at human recombinant full length GPR40 overexpressed in human HEK293 cells assessed as increase in inositol phosphate accumulation in presence of terbium cryptate-labeled anti IP1/d2-labelled IP1 measured after 120 mins by HTRF assay relative to AMG837; assay type: functional, cell-based; conditions: filed as agonist
In short: (§4)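 HEK293 hGPR40 cells (20K/well) were cultured overnight, washed, and held in IP1 stimulation buffer. IP-1 was measured by competitive HTRF immunoassay with terbium cryptate anti-IP1 mAb and d2-labelled IP1.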

[15] = molecular target: T3, Free fatty acid receptor 1; experiment: Agonist activity at human recombinant full length GPR40 overexpressed in human HEK293 cells assessed as increase in inositol phosphate accumulation in presence of terbium cryptate-labeled anti IP1/d2-labelled IP1 measured after 120 mins by HTRF assay; assay type: functional, cell-based; in short: as §4

Sequence of Free fatty acid receptor 1 (Rattus norvegicus) (Q8K3T4 whole entry, the tested form may be a part): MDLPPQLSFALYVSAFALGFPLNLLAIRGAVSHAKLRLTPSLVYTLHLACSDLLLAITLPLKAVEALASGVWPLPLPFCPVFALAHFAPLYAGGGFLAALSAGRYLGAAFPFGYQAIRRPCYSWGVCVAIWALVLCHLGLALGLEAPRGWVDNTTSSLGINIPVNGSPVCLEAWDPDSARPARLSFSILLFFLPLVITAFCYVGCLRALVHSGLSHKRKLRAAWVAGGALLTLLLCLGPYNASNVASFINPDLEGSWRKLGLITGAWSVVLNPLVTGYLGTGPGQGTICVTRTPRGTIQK
Sequence of Free fatty acid receptor 1 (Rattus norvegicus, UniProt Q8K3T4) (Q8K3T4 whole entry, the tested form may be a part): as above
T3 sequence (O14842 whole entry): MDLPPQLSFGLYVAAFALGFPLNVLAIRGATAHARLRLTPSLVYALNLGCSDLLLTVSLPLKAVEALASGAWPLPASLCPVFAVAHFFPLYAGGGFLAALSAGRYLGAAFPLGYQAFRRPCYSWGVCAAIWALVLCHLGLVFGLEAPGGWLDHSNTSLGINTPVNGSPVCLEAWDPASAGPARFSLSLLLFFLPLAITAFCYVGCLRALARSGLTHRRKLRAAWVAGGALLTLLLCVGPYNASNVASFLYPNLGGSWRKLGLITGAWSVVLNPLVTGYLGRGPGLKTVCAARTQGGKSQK
Sequence of Free fatty acid receptor 1 (Mus musculus) (Q76JU9 whole entry, the tested form may be a part): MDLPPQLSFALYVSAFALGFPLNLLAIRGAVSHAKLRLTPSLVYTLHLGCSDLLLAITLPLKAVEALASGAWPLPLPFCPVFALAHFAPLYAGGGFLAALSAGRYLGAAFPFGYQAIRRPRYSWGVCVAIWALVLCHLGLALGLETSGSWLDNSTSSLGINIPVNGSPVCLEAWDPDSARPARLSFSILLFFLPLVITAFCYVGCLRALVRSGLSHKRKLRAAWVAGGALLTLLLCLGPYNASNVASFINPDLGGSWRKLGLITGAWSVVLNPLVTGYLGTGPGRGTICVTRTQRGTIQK
Sequence of Free fatty acid receptor 1 (Mus musculus, UniProt Q76JU9) (Q76JU9 whole entry, the tested form may be a part): as above

SMILES | Activity [1] | Activity [2] | Emax [3] | Ki [4] | EC50 [5] | EC50 [6] | EC50 [7] | Emax [8] | EC50 [9] | fraction unbound [10] | Activity [11] | Emax [12] | Emax [13] | Emax [14] | EC50 [15]
CC#C[C@@H](CC(=O)O)c1ccc(OCc2nc(C)c(CN3CCC4(C=Cc5ccccc54)CC3)s2)cc1 | inactive | inactive | 62% | 59 nM | 11 nM | 17 nM | 3.8 nM | 114% | 58 nM | < 0.01 | inactive | 118% | 112% | 112% | 10 nM
CC#C[C@@H](CC(=O)O)c1ccc(OCc2ccc(CN3CCC4(CC3)CN(C)c3ccc(C)cc34)cc2)cc1 | inactive | inactive | 60% | 14 nM | 61 nM | 4.6 nM | 2 nM | 121% | 25 nM | < 0.01 | inactive | 145% | 138% | 231% | 3.5 nM
CC#C[C@@H](CC(=O)O)c1ccc(OCc2ccc(CN3CCC4(CC3)CN(c3ccccc3)c3ccccc34)cc2)cc1 | inactive | inactive | 53% | 1.5 nM | 21 nM | 0.83 nM | 0.62 nM | 116% | 1.5 nM | < 0.01 | inactive | 130% | 132% | 226% | 2.1 nM
CC#C[C@@H](CC(=O)O)c1ccc(OCc2ncc(CN3CCC4(C=Cc5ccccc54)CC3)s2)cc1 | inactive | inactive | 63% | 130 nM | 2.8 nM | 23 nM | 7.2 nM | 117% | 84 nM | < 0.01 | inactive | 115% | 109% | 129% | 12 nM
CC#C[C@@H](CC(=O)O)c1ccc(OCc2cc(C)c(CN3CCC4(C=Cc5ccccc54)CC3)s2)cc1 | inactive | inactive | 65% | 3.5 nM | 2.9 nM | 1.1 nM | 0.69 nM | 127% | 3.9 nM | < 0.01 | inactive | 122% | 121% | 132% | 0.98 nM
CC#C[C@@H](CC(=O)O)c1ccc(OCc2ccc(CN3CCC4(CC3)CN(C(C)C)c3ccccc34)cc2)cc1 | inactive | inactive | 46% | 4.1 nM | 24 nM | 2.1 nM | 1.2 nM | 133% | 8.2 nM | < 0.01 | inactive | 143% | 139% | 343% | 11 nM
CC#C[C@@H](CC(=O)O)c1ccc(OCc2ccc(CN3CCC4(C=Cc5ccccc54)CC3)c(Cl)c2)cc1 | inactive | inactive | 47% | 1.5 nM | 32 nM | 1 nM | 0.83 nM | 150% | 3.3 nM | < 0.01 | inactive | 149% | 161% | 193% | 4.9 nM
